The species named for assay [1] is Rattus norvegicus. In words: Change in body weight of DMBA-induced mammary carcinoma tumor bearing rats at 2.8 mg dose. Type of assay: functional. In outline:
(§1)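 DMBA-induced tumor-bearing Sprague-Dawley rats (20 mg DMBA by gavage at 50 days old), randomized when tumor area exceeded 140 mm². Dose per kg was given sc in olive oil, single dose daily Monday to Thursday, double dose Friday. Body weight was measured twice weekly. Read-out was % change in body weight.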

The species named for assay [2] is Rattus norvegicus. Put plainly: Percent unchanged DMBA-induced mammary carcinoma tumors in rats at 2.8 mg dose. Type of assay: functional. In outline: (§2)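 Female Sprague-Dawley rats, 50 days old, given a single 20 mg DMBA dose in 1 mL olive oil by gavage. Rats were palpated twice weekly from day 30, and those without tumors by day 70 were discarded. Rats were randomized once tumor area exceeded 140 mm². Drug dose was per kg in olive oil (1 mL/kg) sc, single dose Mon–Thu and double dose Fri. Tumor area (caliper, two perpendicular axes) and body weight were measured twice weekly.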

For assay [3], the species on record is Rattus norvegicus. Put plainly: Change in DMBA-induced mammary carcinoma tumor area in rats at 2.8 mg dose; -39-458. It is filed as functional. The method, boiled down:
(§3)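 Female Sprague-Dawley rats got one 20 mg DMBA dose by gavage at 50 days old and were palpated twice weekly from day 30. Rats were randomized once tumor area exceeded 140 mm². Dose (per kg) was given sc in olive oil, once daily Monday to Thursday and doubled on Friday. Tumor area was taken from caliper measurements of two perpendicular axes, twice weekly. Change per animal is given as median % and range.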

For assay [4], the species on record is Rattus norvegicus. Put plainly: Formation of new DMBA-induced mammary carcinoma tumors in rats at 2.8 mg dose. Type of assay: functional. The method, boiled down: (§4)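 DMBA-induced tumors in Sprague-Dawley rats, entered when tumor area exceeded 140 mm². Dose per kg was given sc in olive oil, daily Monday to Thursday with a double dose Friday. Tumors were measured by calipers twice weekly. Tumor number was counted at the start of the test. Complete remission meant the tumor was no longer palpable. Partial remission meant reduction to ≤50% of initial size. New tumor appearance was recorded.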

Assay [5] is filed under the species Rattus norvegicus. Put plainly: Percent progressive DMBA-induced mammary carcinoma tumors in rats at 2.8 mg dose. It is filed as functional. The method, boiled down: as §2
The species entered for assay [6] is Rattus norvegicus. In words: Partial remission (%) of DMBA-induced mammary carcinoma tumors in rats at 2.8 mg dose. Type of assay: functional. The method, boiled down: as §2
Assay [7] is filed under the species Rattus norvegicus. In words: Number of DMBA-induced mammary carcinoma tumors in rats at 2.8 mg dose. Type of assay: functional. The method, boiled down:
as §4

For assay [8], the target named is T1, Estrogen receptor (Mus musculus) (UniProt O08537+P19785). In words: Uterotrophic activity in mice as uterus dry weight (mg)/body weight (g) *100 at 1 ug dose. It is filed as functional, tissue-based. The method, boiled down:
(§5)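 Immature 19-day-old female NMRI mice, groups of 10. Compound dose per animal in olive oil (50 µL) sc on 3 consecutive days. Mice were killed 24 h after the last injection. Uteri were Bouin-fixed 20 h, cleaned, washed with alcoholic LiCl, and dried at 100 °C for 24 h. Effect = uterine dry weight (mg)/body weight (g) ×100; mean ± SD.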

The species named for assay [9] is Rattus norvegicus. In words: Change in body weight of DMBA-induced mammary carcinoma tumor bearing rats at 0.5 mg dose. It is filed as functional. In outline:
as §1

For assay [10], the species on record is Rattus norvegicus. In words: Change in DMBA-induced mammary carcinoma tumor area in rats at 2.0 mg dose. Type of assay: functional. The method, boiled down:
as §3

The species entered for assay [11] is Rattus norvegicus. In words: Number of DMBA-induced mammary carcinoma tumors in rats at 2 mg dose. It is filed as functional. The method, boiled down:
as §4

Assay [12] is filed under the species Rattus norvegicus. Put plainly: Complete remission (%) of DMBA-induced mammary carcinoma tumors in rats at 0.5 mg dose. It is filed as functional. In outline: as §4
The species entered for assay [13] is Rattus norvegicus. In words: Percent unchanged DMBA-induced mammary carcinoma tumors in rats at 2 mg dose. It is filed as functional. In outline: as §2
For assay [14], the species on record is Rattus norvegicus. In words: Percent unchanged DMBA-induced mammary carcinoma tumors in rats at 0.5 mg dose. It is filed as functional. In outline: as §2
For assay [15], the species on record is Rattus norvegicus. Put plainly: Partial remission (%) of DMBA-induced mammary carcinoma tumors in rats at 0.5 mg dose. Type of assay: functional. In outline:
as §4

Assay [16] addresses T1, Estrogen receptor (Mus musculus). In words: Uterotrophic activity in mice as uterus dry weight (mg)/body weight (g) *100 at 25 ug dose. Type of assay: functional, tissue-based. The method, boiled down: as §5
Assay [17] is filed under the species Rattus norvegicus. In words: Percent progressive DMBA-induced mammary carcinoma tumors in rats at 0.5 mg dose. Type of assay: functional. In outline: as §2
For assay [18], the species on record is Rattus norvegicus. Put plainly: Formation of new DMBA-induced mammary carcinoma tumors in rats at 0.5 mg dose. Type of assay: functional. The method, boiled down:
as §4

The species entered for assay [19] is Rattus norvegicus. Put plainly: Partial remission (%) of DMBA-induced mammary carcinoma tumors in rats at 2 mg dose. Type of assay: functional. The method, boiled down:
as §2

Assay [20] deals with T1, Estrogen receptor (Mus musculus). Put plainly: Uterotrophic activity in mice as uterus dry weight (mg)/body weight (g) *100 at 5 ug dose. Type of assay: functional, tissue-based. The method, boiled down: as §5
The species entered for assay [21] is Rattus norvegicus. Put plainly: Change in DMBA-induced mammary carcinoma tumor area in rats at 0.5 mg dose. Type of assay: functional. The method, boiled down:
as §3

For assay [22], the species on record is Rattus norvegicus. In words: Number of DMBA-induced mammary carcinoma tumors in rats at 0.5 mg dose. It is filed as functional. The method, boiled down: as §4
In assay [23] the target is T1, Estrogen receptor (Mus musculus). Put plainly: Uterotrophic activity in mice as uterus dry weight (mg)/body weight (g) *100 at 125 ug dose. It is filed as functional, tissue-based. In outline:
as §5

The species entered for assay [24] is Rattus norvegicus. In words: Formation of new DMBA-induced mammary carcinoma tumors in rats at 2 mg dose. Type of assay: functional. The method, boiled down: as §4
For assay [25], the target named is T1, Estrogen receptor (Mus musculus). In words: Uterotrophic activity in mice as uterus dry weight (mg)/body weight (g) *100 at 0.2 ug dose. Type of assay: functional, tissue-based. In outline:
as §5

For assay [26], the species on record is Rattus norvegicus. Put plainly: Change in body weight of DMBA-induced mammary carcinoma tumor bearing rats at 2 mg dose. It is filed as functional. The method, boiled down: as §1
Assay [27] is filed under the species Rattus norvegicus. In words: Percent progressive DMBA-induced mammary carcinoma tumors in rats at 2 mg dose. Type of assay: functional. The method, boiled down:
as §2

For assay [28], the species on record is Rattus norvegicus. Put plainly: Change in DMBA-induced mammary carcinoma tumor area in rats at 0.5 mg dose; -100-346. Type of assay: functional. In outline: as §3
For assay [29], the species on record is Rattus norvegicus. Put plainly: Complete remission (%) of DMBA-induced mammary carcinoma tumors in rats at 2 mg dose. It is filed as functional. In outline:
as §4

T1 sequence (O08537 whole entry, looked up): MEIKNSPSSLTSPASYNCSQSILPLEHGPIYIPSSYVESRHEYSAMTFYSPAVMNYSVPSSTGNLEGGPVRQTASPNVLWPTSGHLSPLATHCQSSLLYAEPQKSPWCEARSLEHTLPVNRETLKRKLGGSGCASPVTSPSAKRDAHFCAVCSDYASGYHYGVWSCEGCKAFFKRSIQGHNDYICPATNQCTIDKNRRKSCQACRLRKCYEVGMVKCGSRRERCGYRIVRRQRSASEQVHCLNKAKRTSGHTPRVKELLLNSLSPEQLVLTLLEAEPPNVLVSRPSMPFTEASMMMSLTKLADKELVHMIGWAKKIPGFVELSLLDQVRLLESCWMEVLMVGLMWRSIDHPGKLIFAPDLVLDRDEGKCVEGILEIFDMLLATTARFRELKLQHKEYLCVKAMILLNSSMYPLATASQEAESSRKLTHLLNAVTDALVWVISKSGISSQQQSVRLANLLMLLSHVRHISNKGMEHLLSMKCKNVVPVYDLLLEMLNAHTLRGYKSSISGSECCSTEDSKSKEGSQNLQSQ
T1 sequence (P19785 whole entry, looked up): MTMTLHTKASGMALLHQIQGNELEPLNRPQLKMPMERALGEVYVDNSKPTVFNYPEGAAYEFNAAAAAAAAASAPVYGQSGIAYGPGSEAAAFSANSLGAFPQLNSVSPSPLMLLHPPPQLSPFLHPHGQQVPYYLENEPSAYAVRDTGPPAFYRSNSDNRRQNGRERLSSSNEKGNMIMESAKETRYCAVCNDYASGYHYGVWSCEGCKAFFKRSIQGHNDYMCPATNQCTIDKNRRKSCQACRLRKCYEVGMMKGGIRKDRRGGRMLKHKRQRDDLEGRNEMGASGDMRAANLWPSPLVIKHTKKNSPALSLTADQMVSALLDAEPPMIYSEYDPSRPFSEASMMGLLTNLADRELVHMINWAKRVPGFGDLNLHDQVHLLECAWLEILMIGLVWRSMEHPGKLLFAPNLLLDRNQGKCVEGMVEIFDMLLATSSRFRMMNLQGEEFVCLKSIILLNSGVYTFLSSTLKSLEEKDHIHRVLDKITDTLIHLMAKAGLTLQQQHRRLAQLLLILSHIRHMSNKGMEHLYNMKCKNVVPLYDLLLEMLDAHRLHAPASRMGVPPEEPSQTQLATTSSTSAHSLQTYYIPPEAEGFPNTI

Regarding `CC/C(=C(\c1ccccc1)c1ccc(OCCN(C)C)cc1)c1ccccc1.O=C(O)CC(O)(CC(=O)O)C(=O)O` [TAMOXIFEN CITRATE], the “Change of body weight” value in [1] was found to be 0. In addition, in assay [2], the Static remission amounted to 27%. Further, in assay [3], the “Change of tumor area” value is -39%. Further, in assay [4], the New tumors worked out at 26. Moreover, the Progressed tumors in [5] came to 53. The Partial remission in [6] is on record as 7%. The same molecule returned a No. of tumors in assay [7] of 34.

On to `CCn1c(-c2ccc(OC(C)=O)cc2)c(C)c2ccc(OC(C)=O)cc21`, for which the Uterotrophic effect was 31.6 in assay [8]; 44.8 in [16]; 41.5 in assay [20]; 42.4 in assay [23]; 20.8 in assay [25]. Moreover, the “Change of body weight” value in [9] is -15%; in [26], -13%. Besides, the “Change of tumor area” value in [10] is given as -96%; in assay [21], -74%; in [28], -100%. Further, the figures for the No. of tumors in [11] and in assay [22] were 34 and 40, respectively. Moreover, the Complete remission is recorded as 65% in assay [12] and 70% in [29]. In addition, the Static tumors in assay [13] is listed as 2%; in assay [14], 15%. The Partial remission came to 11% in [15] and 23% in assay [19]. The Progressed tumors is 9% in assay [17] and 5% in assay [27]. In addition, the New tumors in assay [18] and in assay [24] was 6 throughout.
